Data on 19 compounds can be found in ChEMBL document CHEMBL3286159, “Design, synthesis and molecular docking of amide and urea derivatives as Escherichia coli PDHc-E1 inhibitors” (Bioorg Med Chem, 2014).

This assay can be described thus: Inhibition of purified Escherichia coli PDHc-E1 using sodium pyruvate as substrate assessed as reduction of 2,6-DichloroPhenolindophenol after 3 mins by spectrophotometry. The method, boiled down: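 E. coli PDHc-E1 expressed as MBP fusion from pMal-C2X in E. coli TB1 (IPTG 0.5 mM, 7 h, 25 °C) and purified by MBP affinity. Mix of 50 mM K3PO4 pH 7.2, 2.0 mM pyruvate, 0.8 mM 2,6-DCPIP, 7.1 µM enzyme and inhibitor preincubated 3 min at 37 °C. ThDP (0–200 µM) added to start. DCPIP reduction read at 600 nm. Initial rates fit to Hill equation for IC50.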
A word on the IC50: it is the concentration at which inhibition is half-maximal. On to `Cc1ncc(CNC(=O)COc2ccccc2Cl)c(N)n1`, for which the IC50 was determined as 16.6 µM.
Take `Cc1ncc(CNC(=O)COc2ccc(C#N)cc2)c(N)n1`: the IC50 is 13.4 µM.
In the case of `Cc1ncc(CNC(=O)COc2ccc(Cl)cc2)c(N)n1` it was 13 µM; in that of `Cc1ncc(CNC(=O)COc2ccccc2)c(N)n1`, 45.4 µM.
To `Cc1ncc(CNC(=O)COc2ccccc2Br)c(N)n1` belongs 60.8 µM.
To `Cc1ccc(OCNC(=O)NCc2cnc(C)nc2N)cc1` belongs 9.23 µM.
Take `Cc1ncc(CNC(=O)NCOc2ccc(F)cc2)c(N)n1`: the IC50 amounted to 10.3 µM.
For the compound `Cc1ncc(CNC(=O)COc2ccc([N+](=O)[O-])cc2)c(N)n1`, the half-maximal inhibitory concentration (IC50) worked out at 3.58 µM.
In the case of `Cc1ncc(CNC(=O)COc2ccc(Br)cc2)c(N)n1` it was 11.1 µM; in that of `Cc1ncc(CNC(=O)COc2ccc(Cl)cc2Cl)c(N)n1`, 9.45 µM; in that of `Cc1ccc(OCC(=O)NCc2cnc(C)nc2N)cc1`, 21.6 µM.
To `Cc1ncc(CNC(=O)COc2ccc(F)cc2)c(N)n1` belongs 17.4 µM.
In the case of `Cc1ncc(CNC(=O)COc2ccc(Cl)cc2C)c(N)n1` it was 21.9 µM.
In the case of `Cc1ncc(CNC(=O)NCOc2ccccc2)c(N)n1`, the IC50 is 12.9 µM.
In the case of `Cc1ncc(CNC(=O)NCOc2ccc(Cl)cc2)c(N)n1` it was 3.67 µM; in that of `COc1ccc(OCC(=O)NCc2cnc(C)nc2N)cc1`, 16.8 µM.
For `Cc1ncc(CNC(=O)COc2ccc([N+](=O)[O-])cc2Cl)c(N)n1`, the half-inhibitory concentration (IC50) was 4.9 µM.
To `Cc1ncc(CNC(=O)COc2ccc(F)cc2Cl)c(N)n1` belongs 7.6 µM; to `COc1ccc(OCNC(=O)NCc2cnc(C)nc2N)cc1`, 6.3 µM.
